# Source: ChEMBL document CHEMBL1144296, “3,4-Dihydro-2H-benzoxazinones are 5-HT(1A) receptor antagonists with potent 5-HT reuptake inhibitory activity” (Bioorg Med Chem Lett, 2005)
# Experiments:
# [1] = molecular target: Sodium-dependent serotonin transporter (Rattus norvegicus, UniProt P31652); assay: Mean negative logarithim of binding affinity was measured for the rat serotonin transporter; n>/=3
# [2] = molecular target: T1, 5-hydroxytryptamine receptor 1A (Homo sapiens, UniProt P08908); assay: Mean negative logarithim of binding affinity was measured for the human 5-hydroxytryptamine 1A receptor; n>/=3
# T1 sequence (P08908 whole entry): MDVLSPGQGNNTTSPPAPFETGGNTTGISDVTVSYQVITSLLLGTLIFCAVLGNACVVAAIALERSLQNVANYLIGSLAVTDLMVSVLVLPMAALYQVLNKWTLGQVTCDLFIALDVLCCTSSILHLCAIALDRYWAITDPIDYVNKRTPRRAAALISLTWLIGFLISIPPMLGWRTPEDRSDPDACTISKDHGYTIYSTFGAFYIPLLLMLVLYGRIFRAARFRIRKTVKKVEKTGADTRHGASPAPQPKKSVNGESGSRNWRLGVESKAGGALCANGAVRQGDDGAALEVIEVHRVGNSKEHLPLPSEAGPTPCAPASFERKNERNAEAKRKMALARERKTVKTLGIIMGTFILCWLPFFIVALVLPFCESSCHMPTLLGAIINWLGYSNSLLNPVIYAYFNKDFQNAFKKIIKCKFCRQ
# [3] = molecular target: T2, 5-hydroxytryptamine receptor 1A (Homo sapiens) (UniProt P08908); assay: Mean intrinsic activity was measured for the human 5-hydroxytryptamine 1A receptor; n=3
# T2 sequence (whole entry): T1 sequence (P08908 whole entry)
# How it was run: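 [35S]-GTPγS binding in HEK293 cells expressing the human 5-HT1A receptor. Intrinsic activity is the mean of three experiments, each within 0.1 of the mean.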
# [4] = molecular target: Beta-2 adrenergic receptor (Homo sapiens, UniProt P07550); assay: Binding affinity for human beta-2 adrenergic receptor by displacing [125I]iodocyanopindolol expressed in hamster CHO cells; type: cell-based
# Beta-2 adrenergic receptor, sequence (P07550 whole entry): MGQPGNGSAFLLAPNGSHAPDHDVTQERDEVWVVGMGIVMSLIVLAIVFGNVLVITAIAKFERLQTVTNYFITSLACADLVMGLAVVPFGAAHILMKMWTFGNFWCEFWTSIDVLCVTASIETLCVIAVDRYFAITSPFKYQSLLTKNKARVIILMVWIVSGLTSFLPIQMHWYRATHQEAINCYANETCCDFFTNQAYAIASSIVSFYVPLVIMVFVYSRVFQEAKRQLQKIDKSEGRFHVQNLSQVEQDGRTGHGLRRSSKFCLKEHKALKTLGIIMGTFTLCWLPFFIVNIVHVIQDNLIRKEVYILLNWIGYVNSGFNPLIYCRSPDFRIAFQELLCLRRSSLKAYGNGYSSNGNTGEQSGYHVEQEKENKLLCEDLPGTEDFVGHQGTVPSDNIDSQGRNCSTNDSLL
# Sodium-dependent serotonin transporter, sequence (P31652 whole entry): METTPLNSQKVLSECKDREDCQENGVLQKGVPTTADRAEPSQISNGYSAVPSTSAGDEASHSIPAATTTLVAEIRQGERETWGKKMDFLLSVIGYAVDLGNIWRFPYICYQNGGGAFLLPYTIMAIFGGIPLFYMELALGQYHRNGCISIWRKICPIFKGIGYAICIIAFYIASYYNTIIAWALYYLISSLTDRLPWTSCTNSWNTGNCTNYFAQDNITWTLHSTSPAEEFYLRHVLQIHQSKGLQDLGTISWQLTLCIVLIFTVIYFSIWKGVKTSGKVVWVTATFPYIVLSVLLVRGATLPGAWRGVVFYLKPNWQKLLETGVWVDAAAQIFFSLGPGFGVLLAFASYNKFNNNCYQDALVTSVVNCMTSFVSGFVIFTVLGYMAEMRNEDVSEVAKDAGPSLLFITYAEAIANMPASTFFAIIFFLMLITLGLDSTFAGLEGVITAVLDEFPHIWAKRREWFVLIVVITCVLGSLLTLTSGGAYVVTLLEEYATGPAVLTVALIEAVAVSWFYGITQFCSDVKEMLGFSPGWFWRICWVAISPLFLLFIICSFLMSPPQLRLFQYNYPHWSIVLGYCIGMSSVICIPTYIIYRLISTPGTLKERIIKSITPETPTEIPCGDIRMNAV
Ki [1],Ki [2],IA [3],SMILES,Ki [4]
31.6 nM,12.6 nM,0.1,O=C1COc2ccc(OC3CCN(CCOc4cccc5ncccc45)CC3)cc2N1,
5.01 nM,3.98 nM,0.2,O=C1COc2ccc(OC3CCN(CCOc4cccc5[nH]ccc45)CC3)cc2N1,
50.1 nM,1.26 nM,0.3,O=C1COc2ccc(OCC3CCN(CCOc4cccc5ncccc45)C3)cc2N1 (stereo not given),
6.31 nM,1.26 nM,0.2,O=C1COc2ccc(CC3CCN(CCOc4cccc5ncccc45)CC3)cc2N1,
39.8 nM,6.31 nM,0.5,O=C1COc2ccc(OC3CCN(CCOc4cccc5cccnc45)CC3)cc2N1,
100 nM,2.51 nM,0.4,O=C1COc2ccc(OC3CCN(CCOc4cccc5ccccc45)CC3)cc2N1,
50.1 nM,7.94 nM,0.8,O=C1COc2ccc(OC3CCN(CCOc4nccc5ccccc45)CC3)cc2N1,
,100 nM,,O=C1COc2ccc(OC3CCN(CCOc4ccnc5ccccc45)CC3)cc2N1,
31.6 nM,10 nM,0.2,O=C1COc2ccc(CN3CCN(CCOc4cccc5ncccc45)CC3)cc2N1,
79.4 nM,1.58 nM,0.3,O=C1COc2ccc(OCC3CCCN(CCOc4cccc5ncccc45)C3)cc2N1 (stereo not given),
7.94 nM,1.58 nM,0.3,N#Cc1cc2c(OCCN3CCC(Oc4ccc5c(c4)NC(=O)CO5)CC3)cccc2[nH]1,
,,0.2,Cc1ccc2c(OCCN3CCC(Cc4ccc5c(c4)NC(=O)CO5)CC3)cccc2n1,

# Continued, molecule first:
SMILES,Ki [1],Ki [2],IA [3],Ki [4]
CC(COc1ccc2c(c1)NC(=O)CO2)NCC(O)COc1cccc2[nH]ccc12 (stereo in doubt; 1c) [listing 1 of 2 here],100 nM,,,
CC(COc1ccc2c(c1)NC(=O)CO2)NCC(O)COc1cccc2[nH]ccc12 (stereo in doubt; 1a) [listing 1 of 2 here],126 nM,,,
CC(COc1ccc2c(c1)NC(=O)CO2)NCC(O)COc1cccc2[nH]ccc12 (stereo in doubt; 1c) [listing 2 of 2 here],,,0.3,
CC(COc1ccc2c(c1)NC(=O)CO2)NCC(O)COc1cccc2[nH]ccc12 (stereo in doubt; 1a) [listing 2 of 2 here],,,0.4,
CC(COc1ccc2c(c1)NC(=O)CO2)NCC(O)COc1cccc2[nH]ccc12 (stereo in doubt; 1) [listing 1 of 2 here],50.1 nM,,,
O=C1COc2ccc(OCCNCCCOc3cccc4[nH]ccc34)cc2N1,79.4 nM,1.58 nM,0.6,1000 nM
CC(COc1ccc2c(c1)NC(=O)CO2)NCC(O)COc1cccc2[nH]ccc12 (stereo in doubt; 1b),,,0.3,
CC(COc1ccc2c(c1)NC(=O)CO2)NCC(O)COc1cccc2[nH]ccc12 (stereo in doubt; 1d) [listing 1 of 2 here],316 nM,,,
CC(COc1ccc2c(c1)NC(=O)CO2)NCC(O)COc1cccc2[nH]ccc12 (stereo in doubt; 1) [listing 2 of 2 here],,,0.3,
CC(COc1ccc2c(c1)NC(=O)CO2)NCC(O)COc1cccc2[nH]ccc12 (stereo in doubt; 1d) [listing 2 of 2 here],,,0.2,
